Measured values published in ChEMBL document CHEMBL1131113, “Design and synthesis of [2-(8,9-dioxo-2,6-diazabicyclo[5.2.0]non-1(7)-en-2-yl)-ethyl]phosphonic acid (EAA-090), a potent N-methyl-D-aspartate antagonist, via the use of 3-cyclobutene-1,2-dione as an achiral alpha-amino acid bioisostere” (J Med Chem, 1998).

Experiments:
[1] = system: Mus musculus; experiment: Effective dose against NMDA-induced lethality in mice on ip administration; assay type: functional
[2] = molecular target: Glutamate NMDA receptor; experiment: Tested in vitro for antagonistic activity at N-methyl-D-aspartate glutamate receptor by measuring displacement of [3H]TCP from crude synaptic membrane preparations obtained from rat brain; assay type: functional
How it was run: (§1)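 Same membranes incubated in triplicate 60 min at 25 °C with 2.5 nM [3H]TCP, 3 μM L-glutamate, 1 μM glycine, test drug. Nonspecific binding defined with 100 μM MK-801. Vacuum filtration on 0.1% PEI-pretreated filters, ice-cold buffer rinses, scintillation counting. IC50 with 95% confidence limits by nonlinear logistic regression over 5–10 concentrations.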

[3] = molecular target: Glutamate NMDA receptor; experiment: Displacement of [3H]CPP from rat brain synaptic membrane N-methyl-D-aspartate glutamate receptor
How it was run: (§2)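 Crude synaptic membranes, thawed, washed once in Tris-HCl, resuspended at 0.3–0.5 mg protein/mL (Lowry). Affinity from displacement of [3H]CPP binding per Murphy's method.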

[4] = molecular target: T1, Glutamate NMDA receptor (Rattus norvegicus) (UniProt P35439+Q00959+Q00960+Q00961+Q62645+Q8VHN2+Q9R1M7); experiment: Tested in vitro at 100 uM for antagonistic activity at N-methyl-D-aspartate glutamate receptor by measuring displacement of [3H]TCP from crude synaptic membrane preparations obtained from rat brain; assay type: functional; how it was run: as §1
[5] = molecular target: T1, Glutamate NMDA receptor (Rattus norvegicus); experiment: Tested in vitro at 10000 nM for binding affinity at N-methyl-D-aspartate glutamate receptor by measuring displacement of [3H]CPP from crude synaptic membrane preparations obtained from rat brain; how it was run: as §2
[6] = species: Rattus norvegicus; experiment: Effect on infarct volume in the rat was determined by rat permanent focal ischemia model; assay type: functional
How it was run: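 Male Fisher-344 rats (290–310 g) under 2–4% isoflurane. Right common carotid occluded and distal MCA electrocoagulated transcranially, body temperature 37 ± 1 °C. Single iv bolus via tail vein (1 mL/kg, 10 mg/kg in 0.9% NaCl) 5 min post-occlusion. At 24 h, cresyl violet-stained 20 μm frozen sections at 400-μm intervals; infarct volume by image analysis; mean ± SE.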

Nc1c(NCCP(=O)(O)O)c(=O)c1=O
ED50 [1]: 29 mg/kg

O=C1C2=NCCCN(CCCP(=O)(O)O)C2=C1O
IC50 [2]: > 100000 nM | ED50 [1]: > 10 mg/kg | IC50 [3]: > 1000 nM

O=C1C2=NCCCN(Cc3nn[nH]n3)C2=C1O
IC50 [2]: 18000 nM | ED50 [1]: > 10 mg/kg | IC50 [3]: 38 nM

O=C1C2=NCCN(CCP(=O)(O)O)C2=C1O
IC50 [2]: 29000 nM | ED50 [1]: 6.1 mg/kg | IC50 [3]: 92 nM

O=C([O-])CCN1CCCN=C2C(=O)C(O)=C21.[Na+]
ED50 [1]: > 20 mg/kg | IC50 [3]: 340 nM | inhibition [4]: 53%

O=C1C2=NCC(O)CN(CCP(=O)(O)O)C2=C1O (configuration not stated)
IC50 [2]: 10000 nM | ED50 [1]: 1.8 mg/kg | IC50 [3]: 19 nM

O=C1C2=NCCCN(C/C=C/P(=O)(O)O)C2=C1O
IC50 [2]: > 100000 nM | ED50 [1]: > 5 mg/kg | IC50 [3]: > 10000 nM

CC1(C)CN=C2C(=O)C(O)=C2N(CCP(=O)(O)O)C1
ED50 [1]: 22 mg/kg | IC50 [3]: 280 nM | inhibition [4]: 59%

O=C(O)[C@@H]1C[C@H](CP(=O)(O)O)CCN1 (single isomer, unassigned) [SELFOTEL]
IC50 [2]: 22000 nM | ED50 [1]: 1.5 mg/kg

O=C([O-])CN1CCCN=C2C(=O)C(O)=C21.[Na+]
ED50 [1]: > 20 mg/kg | IC50 [3]: 550 nM | inhibition [4]: 64%

O=C1C(O)=C2/C1=N\CCCCN2CCP(=O)(O)O
IC50 [2]: 36000 nM | ED50 [1]: > 3 mg/kg | IC50 [3]: 49 nM

O=C1C2=NCCCN(CCc3nnn[nH]3)C2=C1O
IC50 [2]: > 100000 nM | ED50 [1]: > 5 mg/kg | inhibition [5]: 41%

O=c1c2c(c1=O)N(CCP(=O)(O)O)CCCN2 [PERZINFOTEL]
Infarct volume [6]: 43.2 mm**3 | IC50 [2]: 7600 nM | ED50 [1]: 2.1 mg/kg | IC50 [3]: 30 nM
